From ChEMBL document CHEMBL1649231, “In vitro activities of panduratin A against clinical Staphylococcus strains” (2009)

Experiments:
Assay type in all cases: functional
[1] = tested on: Mammaliicoccus sciuri; assay: Bactericidal activity against methicillin-susceptible coagulase-negative Staphylococcus sciuri after 24 hrs by plate counting method
Method in brief: (§1)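 Clinical staphylococcal isolates from patient body fluids, blood, genital secretions, pus or sputum; species by conventional methods or Vitek. Twofold dilutions in Mueller-Hinton broth, inoculum 5 × 10^5 CFU/ml, 37°C aerobic 24 h (CLSI M7-A6 microdilution). About 100 μl from each well without visible growth spread on MHA; 37°C 24 h. MBC = lowest concentration giving no growth on agar.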

[2] = tested on: Mammaliicoccus sciuri; assay: Antimicrobial activity against methicillin-resistant coagulase-negative Staphylococcus sciuri after 24 hrs by broth microdilution method
Method in brief: (§2)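 Clinical isolates came from blood, body fluids, genital secretions, pus or sputum, identified conventionally or by Vitek. MICs were run by CLSI M7-A6 broth microdilution in Mueller-Hinton broth with 5 × 10^5 CFU/ml inoculum. Agents were twofold serially diluted, starting from 10% DMSO. Drug-free and uninoculated controls were included. Plates were incubated aerobically at 37°C for 24 h; MIC is the lowest concentration giving no visible growth.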

[3] = tested on: Mammaliicoccus sciuri; assay: Antimicrobial activity against methicillin-resistant coagulase-negative Staphylococcus sciuri assessed as intermediate resistant isolates after 24 hrs by broth microdilution method
[4] = tested on: Staphylococcus hominis; assay: Antimicrobial activity against methicillin-resistant coagulase-negative Staphylococcus hominis after 24 hrs by broth microdilution method; method in brief: as §2
[5] = tested on: Staphylococcus haemolyticus; assay: Antimicrobial activity against methicillin-susceptible coagulase-negative Staphylococcus haemolyticus assessed as resistant isolates after 24 hrs by broth microdilution method
[6] = tested on: Staphylococcus simulans; assay: Antimicrobial activity against methicillin-susceptible coagulase-negative Staphylococcus simulans assessed as resistant isolates after 24 hrs by broth microdilution method
[7] = tested on: Staphylococcus hominis; assay: Antimicrobial activity against methicillin-susceptible coagulase-negative Staphylococcus hominis assessed as resistant isolates after 24 hrs by broth microdilution method
[8] = tested on: Staphylococcus aureus; assay: Bactericidal activity against methicillin-resistant Staphylococcus aureus after 24 hrs by plate counting method
[9] = tested on: Staphylococcus aureus; assay: Antimicrobial activity against methicillin-resistant Staphylococcus aureus assessed as intermediate resistant isolates after 24 hrs by broth microdilution method
[10] = tested on: Staphylococcus haemolyticus; assay: Bactericidal activity against methicillin-susceptible coagulase-negative Staphylococcus haemolyticus after 24 hrs by plate counting method; method in brief: as §1
[11] = tested on: Staphylococcus haemolyticus; assay: Antimicrobial activity against methicillin-susceptible coagulase-negative Staphylococcus haemolyticus after 24 hrs by broth microdilution method; method in brief: as §2
[12] = tested on: Mammaliicoccus sciuri; assay: Antimicrobial activity against methicillin-resistant coagulase-negative Staphylococcus sciuri assessed as susceptible isolates after 24 hrs by broth microdilution method
[13] = tested on: Staphylococcus simulans; assay: Antimicrobial activity against methicillin-resistant coagulase-negative Staphylococcus simulans after 24 hrs by broth microdilution method; method in brief: as §2
[14] = tested on: Staphylococcus aureus; assay: Antimicrobial activity against methicillin-resistant Staphylococcus aureus assessed as susceptible isolates after 24 hrs by broth microdilution method
[15] = tested on: Staphylococcus haemolyticus; assay: Antimicrobial activity against methicillin-resistant coagulase-negative Staphylococcus haemolyticus after 24 hrs by broth microdilution method; method in brief: as §2
[16] = tested on: Mammaliicoccus sciuri; assay: Antimicrobial activity against methicillin-susceptible coagulase-negative Staphylococcus sciuri after 24 hrs by broth microdilution method; method in brief: as §2
[17] = tested on: Staphylococcus hominis; assay: Antimicrobial activity against methicillin-resistant coagulase-negative Staphylococcus hominis assessed as resistant isolates after 24 hrs by broth microdilution method
[18] = tested on: Staphylococcus haemolyticus; assay: Antimicrobial activity against methicillin-resistant coagulase-negative Staphylococcus haemolyticus assessed as resistant isolates after 24 hrs by broth microdilution method
[19] = tested on: Staphylococcus aureus; assay: Antimicrobial activity against methicillin-susceptible Staphylococcus aureus assessed as susceptible isolates after 24 hrs by broth microdilution method
[20] = tested on: Staphylococcus epidermidis; assay: Bactericidal activity against methicillin-susceptible coagulase-negative Staphylococcus epidermidis after 24 hrs by plate counting method; method in brief: as §1
[21] = tested on: Staphylococcus simulans; assay: Bactericidal activity against methicillin-susceptible coagulase-negative Staphylococcus simulans after 24 hrs by plate counting method; method in brief: as §1
[22] = tested on: Staphylococcus aureus; assay: Antimicrobial activity against methicillin-resistant Staphylococcus aureus assessed as resistant isolates after 24 hrs by broth microdilution method
[23] = tested on: Staphylococcus aureus; assay: Antimicrobial activity against methicillin-susceptible Staphylococcus aureus after 24 hrs by broth microdilution method; method in brief: as §2
[24] = tested on: Staphylococcus haemolyticus; assay: Antimicrobial activity against methicillin-susceptible coagulase-negative Staphylococcus haemolyticus assessed as susceptible isolates after 24 hrs by broth microdilution method
[25] = tested on: Staphylococcus epidermidis; assay: Antimicrobial activity against methicillin-resistant coagulase-negative Staphylococcus epidermidis assessed as susceptible isolates after 24 hrs by broth microdilution method
[26] = tested on: Staphylococcus simulans; assay: Bactericidal activity against methicillin-resistant coagulase-negative Staphylococcus simulans after 24 hrs by plate counting method; method in brief: as §1
[27] = tested on: Staphylococcus simulans; assay: Antimicrobial activity against methicillin-susceptible coagulase-negative Staphylococcus simulans after 24 hrs by broth microdilution method; method in brief: as §2
[28] = tested on: Staphylococcus aureus; assay: Antimicrobial activity against methicillin-susceptible Staphylococcus aureus assessed as intermediate resistant isolates after 24 hrs by broth microdilution method
[29] = tested on: Staphylococcus hominis; assay: Antimicrobial activity against methicillin-susceptible coagulase-negative Staphylococcus hominis after 24 hrs by broth microdilution method; method in brief: as §2
[30] = tested on: Staphylococcus hominis; assay: Antimicrobial activity against methicillin-resistant coagulase-negative Staphylococcus hominis assessed as susceptible isolates after 24 hrs by broth microdilution method
[31] = tested on: Staphylococcus aureus; assay: Bactericidal activity against methicillin-susceptible Staphylococcus aureus after 24 hrs by plate counting method; method in brief: as §1
[32] = tested on: Staphylococcus hominis; assay: Antimicrobial activity against methicillin-susceptible coagulase-negative Staphylococcus hominis assessed as susceptible isolates after 24 hrs by broth microdilution method
[33] = tested on: Staphylococcus simulans; assay: Antimicrobial activity against methicillin-resistant coagulase-negative Staphylococcus simulans assessed as resistant isolates after 24 hrs by broth microdilution method
[34] = tested on: Staphylococcus epidermidis; assay: Antimicrobial activity against methicillin-resistant coagulase-negative Staphylococcus epidermidis assessed as intermediate resistant isolates after 24 hrs by broth microdilution method
[35] = tested on: Staphylococcus hominis; assay: Antimicrobial activity against methicillin-resistant coagulase-negative Staphylococcus hominis assessed as intermediate resistant isolates after 24 hrs by broth microdilution method
[36] = tested on: Staphylococcus haemolyticus; assay: Antimicrobial activity against methicillin-resistant coagulase-negative Staphylococcus haemolyticus assessed as intermediate resistant isolates after 24 hrs by broth microdilution method
[37] = tested on: Mammaliicoccus sciuri; assay: Antimicrobial activity against methicillin-susceptible coagulase-negative Staphylococcus sciuri assessed as resistant isolates after 24 hrs by broth microdilution method
[38] = tested on: Staphylococcus hominis; assay: Bactericidal activity against methicillin-resistant coagulase-negative Staphylococcus hominis after 24 hrs by plate counting method
[39] = tested on: Staphylococcus hominis; assay: Bactericidal activity against methicillin-susceptible coagulase-negative Staphylococcus hominis after 24 hrs by plate counting method; method in brief: as §1

## GENTAMICIN
[1]
  MBC: 0.25 µg/mL
  MBC50: 1 µg/mL
  MBC90: 64 µg/mL
[2]
  MIC50: 8 µg/mL
  MIC90: 64 µg/mL
[3]
  Activity: 7%
[4]
  MIC50: 8 µg/mL
  MIC90: 64 µg/mL
[5]
  Activity: 27%
[6]
  Activity: 27%
[7]
  Activity: 27%
[8]
  MBC: 2 µg/mL
  MBC50: 64 µg/mL
  MBC90: 128 µg/mL
[9]
  Activity: 22%
[10]
  MBC: 0.25 µg/mL
  MBC50: 1 µg/mL
  MBC90: 64 µg/mL
[11]
  MIC50: 0.125 µg/mL
  MIC90: 32 µg/mL
[12]
  Activity: 7%
[13]
  MIC50: 8 µg/mL
  MIC90: 64 µg/mL
[14]
  Activity: 15%
[15]
  MIC50: 8 µg/mL
  MIC90: 64 µg/mL
[16]
  MIC50: 0.125 µg/mL
  MIC90: 32 µg/mL
[17]
  Activity: 48%
[18]
  Activity: 48%
[19]
  Activity: 52%
[20]
  MBC: 0.25 µg/mL
  MBC50: 1 µg/mL
  MBC90: 64 µg/mL
[21]
  MBC: 0.25 µg/mL
  MBC50: 1 µg/mL
  MBC90: 64 µg/mL
[22]
  Activity: 63%
[23]
  MIC50: 4 µg/mL
  MIC90: 64 µg/mL
[24]
  Activity: 73%
[25]
  Activity: 45%
[26]
  MBC: 0.25 µg/mL
  MBC50: 8 µg/mL
  MBC90: 128 µg/mL
[27]
  MIC50: 0.125 µg/mL
  MIC90: 32 µg/mL
[28]
  Activity: 0%
[29]
  MIC50: 0.125 µg/mL
  MIC90: 32 µg/mL
[30]
  Activity: 45%
[31]
  MBC: 0.5 µg/mL
  MBC50: 8 µg/mL
  MBC90: 128 µg/mL
[32]
  Activity: 73%
[33]
  Activity: 48%
[34]
  Activity: 7%
[35]
  Activity: 7%
[36]
  Activity: 7%
[37]
  Activity: 27%
[38]
  MBC: 0.25 µg/mL
  MBC50: 8 µg/mL
  MBC90: 128 µg/mL
[39]
  MBC: 0.25 µg/mL
  MBC50: 1 µg/mL
  MBC90: 64 µg/mL

## C[C@H]1COc2c(N3CCN(C)CC3)c(F)cc3c(=O)c(C(=O)O)cn1c23.C[C@H]1COc2c(N3CCN(C)CC3)c(F)cc3c(=O)c(C(=O)O)cn1c23.O [LEVOFLOXACIN]
[1]
  MBC50: 1 µg/mL
  MBC90: 4 µg/mL
[1]; Mammaliicoccus sciuri, 24 h
  MBC: 0.5 µg/mL
[2]
  MIC: 0.25 µg/mL
  MIC50: 0.25 µg/mL
  MIC90: 4 µg/mL
[3]
  Activity: 15%
[4]
  MIC: 0.25 µg/mL
  MIC50: 0.25 µg/mL
  MIC90: 4 µg/mL
[5]
  Activity: 4%
[6]
  Activity: 4%
[7]
  Activity: 4%
[8]
  MBC50: 16 µg/mL
  MBC90: 512 µg/mL
[8]; Staphylococcus aureus, 24 h
  MBC: 0.5 µg/mL
[9]
  Activity: 0%
[10]
  MBC50: 1 µg/mL
  MBC90: 4 µg/mL
[10]; Staphylococcus haemolyticus, 24 h
  MBC: 0.5 µg/mL
[11]
  MIC: 0.25 µg/mL
  MIC50: 0.25 µg/mL
  MIC90: 0.5 µg/mL
[12]
  Activity: 15%
[13]
  MIC: 0.25 µg/mL
  MIC50: 0.25 µg/mL
  MIC90: 4 µg/mL
[14]
  Activity: 18%
[15]
  MIC: 0.25 µg/mL
  MIC50: 0.25 µg/mL
  MIC90: 4 µg/mL
[16]
  MIC: 0.25 µg/mL
  MIC50: 0.25 µg/mL
  MIC90: 0.5 µg/mL
[17]
  Activity: 59%
[18]
  Activity: 59%
[19]
  Activity: 81%
[20]
  MBC50: 1 µg/mL
  MBC90: 4 µg/mL
[20]; Staphylococcus epidermidis, 24 h
  MBC: 0.5 µg/mL
[21]
  MBC50: 1 µg/mL
  MBC90: 4 µg/mL
[21]; Staphylococcus simulans, 24 h
  MBC: 0.5 µg/mL
[22]
  Activity: 82%
[23]
  MIC: 0.125 µg/mL
  MIC50: 0.125 µg/mL
  MIC90: 8 µg/mL
[24]
  Activity: 96%
[25]
  Activity: 26%
[26]
  MBC50: 4 µg/mL
  MBC90: 16 µg/mL
[26]; Staphylococcus simulans, 24 h
  MBC: 0.5 µg/mL
[27]
  MIC: 0.25 µg/mL
  MIC50: 0.25 µg/mL
  MIC90: 0.5 µg/mL
[28]
  Activity: 4%
[29]
  MIC: 0.25 µg/mL
  MIC50: 0.25 µg/mL
  MIC90: 0.5 µg/mL
[30]
  Activity: 26%
[31]
  MBC50: 1 µg/mL
  MBC90: 8 µg/mL
[31]; Staphylococcus aureus, 24 h
  MBC: 0.125 µg/mL
[32]
  Activity: 96%
[33]
  Activity: 59%
[34]
  Activity: 15%
[35]
  Activity: 15%
[36]
  Activity: 15%
[37]
  Activity: 4%
[38]
  MBC50: 4 µg/mL
  MBC90: 16 µg/mL
[38]; Staphylococcus hominis, 24 h
  MBC: 0.5 µg/mL
[39]
  MBC50: 1 µg/mL
  MBC90: 4 µg/mL
[39]; Staphylococcus hominis, 24 h
  MBC: 0.5 µg/mL
